Assay results: ChEMBL document CHEMBL5696442, “Discovery of type II inhibitors of TGFβ-activated kinase 1 (TAK1) and mitogen-activated protein kinase kinase kinase kinase 2 (MAP4K2)” (J Med Chem, 2015)
Activity calls are given as the source filed them. The rule behind the calls is not given here.

Key:
[1] = target: Tyrosine-protein kinase Tec (Homo sapiens) (UniProt P42680); test: Inhibition of TEC (unknown origin) at 1 uM by Ambit Kinomescan binding assay relative to control
[2] = target: Serine/threonine-protein kinase pim-3 (Homo sapiens) (UniProt Q86V86); test: Inhibition of PIM3 (unknown origin) at 1 uM by Ambit Kinomescan binding assay relative to control; values are per cent of control
[3] = target: Serine/threonine-protein kinase Nek4 (Homo sapiens) (UniProt P51957); test: Inhibition of NEK4 Lys2 labeling site in human A-375 cells at 0.5 uM by KiNativ Profiling analysis relative to control; format: cell-based
Serine/threonine-protein kinase Nek4 (Homo sapiens), sequence (P51957 whole entry, looked up): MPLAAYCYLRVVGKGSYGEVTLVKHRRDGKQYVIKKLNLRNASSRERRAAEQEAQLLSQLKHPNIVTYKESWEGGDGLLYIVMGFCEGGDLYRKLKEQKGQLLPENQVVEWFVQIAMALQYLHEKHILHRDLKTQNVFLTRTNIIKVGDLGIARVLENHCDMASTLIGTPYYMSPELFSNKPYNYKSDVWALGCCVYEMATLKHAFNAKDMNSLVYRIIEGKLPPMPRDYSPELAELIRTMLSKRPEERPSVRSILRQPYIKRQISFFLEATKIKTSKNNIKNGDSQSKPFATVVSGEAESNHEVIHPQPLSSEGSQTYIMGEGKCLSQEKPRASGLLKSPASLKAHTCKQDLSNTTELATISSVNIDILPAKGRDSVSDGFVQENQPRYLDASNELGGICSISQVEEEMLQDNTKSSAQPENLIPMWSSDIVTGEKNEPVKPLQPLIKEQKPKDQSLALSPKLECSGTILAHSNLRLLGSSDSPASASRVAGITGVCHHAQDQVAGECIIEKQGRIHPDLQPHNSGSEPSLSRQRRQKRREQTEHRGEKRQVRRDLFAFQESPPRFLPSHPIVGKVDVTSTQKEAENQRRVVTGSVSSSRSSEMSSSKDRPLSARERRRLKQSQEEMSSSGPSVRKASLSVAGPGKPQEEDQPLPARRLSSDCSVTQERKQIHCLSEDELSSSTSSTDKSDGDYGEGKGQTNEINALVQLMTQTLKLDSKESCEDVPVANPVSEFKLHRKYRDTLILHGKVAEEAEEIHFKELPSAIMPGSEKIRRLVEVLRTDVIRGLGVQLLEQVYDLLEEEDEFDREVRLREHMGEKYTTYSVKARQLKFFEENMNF

[4] = target: T1, NUAK family SNF1-like kinase 2 (Homo sapiens) (UniProt Q9H093); test: Inhibition of NuaK2 Lys1 labeling site in human A-375 cells at 5 uM by KiNativ Profiling analysis relative to control; format: cell-based
T1 sequence (whole entry): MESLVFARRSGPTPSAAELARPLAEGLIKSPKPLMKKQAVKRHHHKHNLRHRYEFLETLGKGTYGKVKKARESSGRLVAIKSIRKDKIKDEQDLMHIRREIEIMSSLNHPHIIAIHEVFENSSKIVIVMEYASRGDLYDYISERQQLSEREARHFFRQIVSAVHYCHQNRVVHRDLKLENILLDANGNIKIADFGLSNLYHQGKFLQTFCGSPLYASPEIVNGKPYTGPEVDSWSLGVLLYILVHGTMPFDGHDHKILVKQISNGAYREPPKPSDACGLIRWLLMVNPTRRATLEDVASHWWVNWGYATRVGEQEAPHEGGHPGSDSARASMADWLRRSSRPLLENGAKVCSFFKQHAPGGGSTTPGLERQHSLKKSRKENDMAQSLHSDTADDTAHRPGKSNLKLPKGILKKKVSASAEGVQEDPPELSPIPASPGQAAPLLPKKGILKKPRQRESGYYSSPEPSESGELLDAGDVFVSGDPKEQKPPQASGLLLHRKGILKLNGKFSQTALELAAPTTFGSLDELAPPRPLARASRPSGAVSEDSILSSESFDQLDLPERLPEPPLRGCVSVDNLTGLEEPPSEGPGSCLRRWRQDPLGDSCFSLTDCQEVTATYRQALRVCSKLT

[5] = target: T2, Mitogen-activated protein kinase kinase kinase kinase 2 (Homo sapiens) (UniProt Q12851); test: Inhibition of MAP4K2 Lys2 labeling site in human A-375 cells at 0.5 uM by KiNativ Profiling analysis relative to control; format: cell-based
T2 sequence (whole entry): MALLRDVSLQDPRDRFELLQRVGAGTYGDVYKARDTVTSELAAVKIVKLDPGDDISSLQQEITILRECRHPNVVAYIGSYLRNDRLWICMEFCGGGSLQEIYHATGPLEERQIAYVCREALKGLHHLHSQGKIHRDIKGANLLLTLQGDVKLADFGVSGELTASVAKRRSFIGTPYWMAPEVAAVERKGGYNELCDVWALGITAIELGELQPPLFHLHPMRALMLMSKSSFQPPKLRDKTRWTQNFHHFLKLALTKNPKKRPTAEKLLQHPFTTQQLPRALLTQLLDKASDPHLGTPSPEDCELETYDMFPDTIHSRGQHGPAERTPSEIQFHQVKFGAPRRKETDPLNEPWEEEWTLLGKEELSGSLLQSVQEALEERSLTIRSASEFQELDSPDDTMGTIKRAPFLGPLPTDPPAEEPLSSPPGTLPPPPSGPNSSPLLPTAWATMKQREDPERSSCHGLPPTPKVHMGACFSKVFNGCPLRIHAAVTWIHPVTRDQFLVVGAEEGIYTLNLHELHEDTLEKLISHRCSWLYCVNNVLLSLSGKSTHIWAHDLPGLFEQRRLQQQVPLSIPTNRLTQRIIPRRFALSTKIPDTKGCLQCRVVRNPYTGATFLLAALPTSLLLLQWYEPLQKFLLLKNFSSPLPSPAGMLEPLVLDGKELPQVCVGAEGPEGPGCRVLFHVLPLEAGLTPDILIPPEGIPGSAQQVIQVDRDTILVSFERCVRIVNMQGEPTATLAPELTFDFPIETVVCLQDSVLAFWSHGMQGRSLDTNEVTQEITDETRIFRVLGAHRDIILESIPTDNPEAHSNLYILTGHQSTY

[6] = target: Phosphatidylinositol 4,5-bisphosphate 3-kinase catalytic subunit alpha isoform (Homo sapiens) (UniProt P42336); test: Inhibition of PIK3CA (unknown origin) at 10 uM by Ambit Kinomescan binding assay
Phosphatidylinositol 4,5-bisphosphate 3-kinase catalytic subunit alpha isoform (Homo sapiens), sequence (P42336 whole entry, canonical isoform): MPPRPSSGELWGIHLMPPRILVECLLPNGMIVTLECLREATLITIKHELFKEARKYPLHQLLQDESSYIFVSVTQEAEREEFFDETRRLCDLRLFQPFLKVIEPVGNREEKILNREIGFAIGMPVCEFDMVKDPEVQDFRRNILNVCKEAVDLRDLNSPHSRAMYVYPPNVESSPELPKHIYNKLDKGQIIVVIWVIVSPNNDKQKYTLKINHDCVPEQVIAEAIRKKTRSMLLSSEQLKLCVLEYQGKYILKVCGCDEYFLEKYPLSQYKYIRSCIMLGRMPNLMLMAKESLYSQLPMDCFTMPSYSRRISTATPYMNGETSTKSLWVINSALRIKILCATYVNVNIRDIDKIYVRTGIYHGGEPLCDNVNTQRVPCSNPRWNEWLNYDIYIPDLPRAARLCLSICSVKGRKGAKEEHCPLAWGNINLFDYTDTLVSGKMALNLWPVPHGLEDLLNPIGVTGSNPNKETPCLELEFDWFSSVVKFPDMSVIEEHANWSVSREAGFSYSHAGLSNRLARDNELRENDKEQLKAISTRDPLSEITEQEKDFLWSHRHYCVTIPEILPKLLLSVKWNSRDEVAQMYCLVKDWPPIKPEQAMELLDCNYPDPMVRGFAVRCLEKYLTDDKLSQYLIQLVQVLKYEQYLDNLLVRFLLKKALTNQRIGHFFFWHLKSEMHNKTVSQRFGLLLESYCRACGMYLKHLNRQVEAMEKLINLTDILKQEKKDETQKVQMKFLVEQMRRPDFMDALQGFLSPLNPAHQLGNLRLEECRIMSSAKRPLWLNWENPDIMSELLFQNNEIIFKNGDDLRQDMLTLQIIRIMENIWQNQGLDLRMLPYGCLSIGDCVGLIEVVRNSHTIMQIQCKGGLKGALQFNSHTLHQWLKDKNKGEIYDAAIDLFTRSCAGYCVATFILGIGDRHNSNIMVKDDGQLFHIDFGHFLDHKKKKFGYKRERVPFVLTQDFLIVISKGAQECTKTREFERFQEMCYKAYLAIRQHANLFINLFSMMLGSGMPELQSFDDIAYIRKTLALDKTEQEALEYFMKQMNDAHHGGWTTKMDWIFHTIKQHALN

[7] = Cmax in Swiss albino mouse at 1 mg/kg, iv measured upto 24 hrs by LC/MS/MS analysis; format: ADME, organism-based; details: in vivo
Procedure, shortened: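 Male Swiss albino mice. […] Blood was taken into K2EDTA from three mice per time point, from 0 to 24 h. Plasma was precipitated with acetonitrile and analysed by LC/MS/MS (LLOQ 1.138 ng/mL).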

[8] = target: Tyrosine-protein kinase ABL2 (Homo sapiens, UniProt P42684); test: Inhibition of ABL2 (unknown origin) at 10 uM by Ambit Kinomescan binding assay relative to control; values are per cent of control
Tyrosine-protein kinase ABL2, sequence (P42684 whole entry): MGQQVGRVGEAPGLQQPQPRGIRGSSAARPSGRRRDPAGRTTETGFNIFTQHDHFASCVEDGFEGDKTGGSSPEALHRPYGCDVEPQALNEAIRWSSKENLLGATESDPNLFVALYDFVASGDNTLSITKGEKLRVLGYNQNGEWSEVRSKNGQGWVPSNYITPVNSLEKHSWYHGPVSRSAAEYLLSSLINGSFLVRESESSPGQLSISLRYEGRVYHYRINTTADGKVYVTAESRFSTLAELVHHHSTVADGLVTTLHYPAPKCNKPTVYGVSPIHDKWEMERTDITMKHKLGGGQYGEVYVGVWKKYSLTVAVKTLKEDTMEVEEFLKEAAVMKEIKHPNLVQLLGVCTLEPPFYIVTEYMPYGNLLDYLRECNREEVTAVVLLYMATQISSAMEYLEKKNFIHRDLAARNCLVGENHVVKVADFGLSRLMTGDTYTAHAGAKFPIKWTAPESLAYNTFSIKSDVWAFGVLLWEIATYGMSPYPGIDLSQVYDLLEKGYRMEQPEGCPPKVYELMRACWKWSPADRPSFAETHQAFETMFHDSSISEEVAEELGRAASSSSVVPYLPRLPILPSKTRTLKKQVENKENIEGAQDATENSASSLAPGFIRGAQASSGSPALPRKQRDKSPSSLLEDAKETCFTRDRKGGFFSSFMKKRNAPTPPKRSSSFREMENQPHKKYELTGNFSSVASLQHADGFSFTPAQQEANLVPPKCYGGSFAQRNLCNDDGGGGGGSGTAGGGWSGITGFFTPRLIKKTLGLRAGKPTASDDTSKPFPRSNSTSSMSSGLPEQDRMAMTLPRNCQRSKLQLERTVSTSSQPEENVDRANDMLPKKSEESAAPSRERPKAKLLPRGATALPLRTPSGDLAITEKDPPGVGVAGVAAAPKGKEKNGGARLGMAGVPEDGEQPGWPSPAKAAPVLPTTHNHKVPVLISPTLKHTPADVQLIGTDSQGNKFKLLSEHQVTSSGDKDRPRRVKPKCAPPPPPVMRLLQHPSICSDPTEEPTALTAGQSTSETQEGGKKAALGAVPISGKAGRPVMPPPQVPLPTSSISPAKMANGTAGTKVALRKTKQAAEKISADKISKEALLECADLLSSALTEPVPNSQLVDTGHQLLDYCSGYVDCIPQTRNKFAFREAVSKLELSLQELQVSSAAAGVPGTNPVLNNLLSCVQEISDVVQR

[9] = target: Serine/threonine-protein kinase pim-2 (Homo sapiens) (UniProt Q9P1W9); test: Inhibition of PIM2 (unknown origin) at 10 uM by Ambit Kinomescan binding assay
Serine/threonine-protein kinase pim-2 (Homo sapiens), sequence (Q9P1W9 whole entry, looked up): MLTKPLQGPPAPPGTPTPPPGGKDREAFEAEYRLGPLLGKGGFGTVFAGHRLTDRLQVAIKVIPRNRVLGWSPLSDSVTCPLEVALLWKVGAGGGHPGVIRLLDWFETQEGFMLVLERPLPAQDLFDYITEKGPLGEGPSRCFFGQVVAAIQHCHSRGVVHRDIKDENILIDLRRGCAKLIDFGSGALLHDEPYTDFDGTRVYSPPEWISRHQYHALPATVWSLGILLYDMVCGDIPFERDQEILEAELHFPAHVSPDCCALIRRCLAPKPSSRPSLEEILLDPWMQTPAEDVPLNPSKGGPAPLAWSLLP

[10] = Inhibition of […] ATP labeling site in human Huh-7 cells at 10 uM by KiNativ Profiling analysis relative to control; details: condition cancer
[11] = target: Ribosomal protein S6 kinase alpha-3 (Homo sapiens) (UniProt P51812); test: Inhibition of RSK2 domain2 Lys2 labeling site DLKPSNILYVDESGNPESIR in human Huh-7 cell lysate at 1 uM by KiNativ Profiling analysis relative to control; format: subcellular

Tyrosine-protein kinase Tec (Homo sapiens), sequence (P42680 whole entry, looked up): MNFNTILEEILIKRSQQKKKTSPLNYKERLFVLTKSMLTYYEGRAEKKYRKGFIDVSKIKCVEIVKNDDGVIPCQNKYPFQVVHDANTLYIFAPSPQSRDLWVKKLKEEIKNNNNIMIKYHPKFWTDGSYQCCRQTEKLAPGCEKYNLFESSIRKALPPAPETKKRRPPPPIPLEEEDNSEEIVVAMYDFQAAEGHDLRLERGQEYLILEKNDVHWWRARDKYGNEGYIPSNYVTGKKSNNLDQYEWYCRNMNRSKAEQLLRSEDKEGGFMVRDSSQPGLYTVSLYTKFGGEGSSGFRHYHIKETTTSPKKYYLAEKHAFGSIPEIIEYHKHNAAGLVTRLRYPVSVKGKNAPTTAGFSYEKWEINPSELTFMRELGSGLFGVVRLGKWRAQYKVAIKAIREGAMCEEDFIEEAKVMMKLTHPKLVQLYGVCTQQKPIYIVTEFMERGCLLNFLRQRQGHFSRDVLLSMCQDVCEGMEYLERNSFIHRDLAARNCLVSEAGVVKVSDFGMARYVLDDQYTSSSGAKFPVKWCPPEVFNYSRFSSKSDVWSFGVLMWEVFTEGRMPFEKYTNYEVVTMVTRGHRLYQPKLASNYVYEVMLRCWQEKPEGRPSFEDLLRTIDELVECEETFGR

CCN1CCN(Cc2ccc(NC(=O)c3ccc(C)c(/C=C/c4cnc5[nH]ccc5c4OC)c3)cc2C(F)(F)F)CC1
inhibition [1]: 16%
residual activity [2]: 100%
inhibition [3]: 8.6%
inhibition [4]: -6.1%

CCN1CCN(Cc2ccc(NC(=O)c3ccc(C)c(Oc4ccnc5[nH]ccc45)c3)cc2C(F)(F)F)CC1
inhibition [5]: 91.1%
inhibition [6]: inactive
Cmax [7]: 0.396 µg/mL
% of control [8]: 0.6%
inhibition [9]: inactive
inhibition at 10 µM [10]: -5.1%

CNc1cc(Oc2cc(C(=O)Nc3cc(N4CCN(C)CC4)cc(C(F)(F)F)c3)ccc2C)ncn1
inhibition [11]: 0.2%
